Screening data: PubChem, several laboratories
KCC2 mod: KCC2 (human) Cl- transport modulation; AID 1456; KCC2 cells, thallium flux FluoZin-2 fluorescence; B-score of Tl+ flux slope (higher = more flux/activation; lower = inhibition) at 10 µM; hit rate 2.2% among 190,000; Q9H2X9;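 active = thallium flux slope and its plate-corrected score both differing from the plate sample mean at a set confidence after two filtering rounds, in either direction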;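 note: slope of fluorescence scaled to starting intensity during 10 to 20 s after thallium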
CHT PAM: allosteric activators of human choline transporter CHT. Q9GZV3. CHT-expressing cells, membrane potential dye, choline EC20; active compounds read high; LV-AA mutant CHT in HEK293 cells. hit rate 0.49% among 310,000. B-score at 10 µM;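 active = initial fluorescence not abnormally high and integrated response B-score, plate-corrected, over 3 SD above library mean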
CHT inh: inhibitors of human choline transporter CHT | Q9GZV3 | CHT-expressing cells, membrane potential dye, choline response; active compounds read low | B-score at 10 µM | hit rate 0.86% among 310,000 | AID 488975;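 active = B-score over 3 SD under the library average, and starting fluorescence ratio not unusually high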;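 note: choline stimulus applied at its EC90 after an EC20 pre-addition; B-score computed on integrated fluorescence ratio after choline addition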
Rad51 HR inh: Rad51 (human) homologous recombination inhibition; inhibition, % at 10 µM; Q06609; hit rate 0.085% among 200,000; hRad51 DNA strand exchange, fluorescence dequenching;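 active = inhibition above 40% at the single screening dose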
Target sequence (Q06609 whole entry, looked up): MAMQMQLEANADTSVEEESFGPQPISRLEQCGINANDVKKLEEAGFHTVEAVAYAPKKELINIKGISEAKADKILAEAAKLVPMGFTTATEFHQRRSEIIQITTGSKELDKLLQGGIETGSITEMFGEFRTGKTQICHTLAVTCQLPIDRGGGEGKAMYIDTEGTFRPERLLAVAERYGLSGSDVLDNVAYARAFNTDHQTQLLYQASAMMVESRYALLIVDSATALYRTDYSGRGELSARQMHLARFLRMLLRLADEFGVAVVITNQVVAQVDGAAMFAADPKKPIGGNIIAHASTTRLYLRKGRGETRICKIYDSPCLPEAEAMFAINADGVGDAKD
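System: human Rad51 nucleoprotein filaments preassembled on unlabelled ssDNA. Reagent: labelled 47-mer dsDNA for strand exchange. Schedule: 30-min compound preincubation and 15-min exchange, both room temperature. Measured by: FRET fluorescence dequenching, excitation 485 nm, emission 520 nm. Read-out: Fluorescence-based percent inhibition, control- and blank-normalised. Benchmarks: plate controls and plate blanks.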
CHT inh conf: human CHT inhibition, confirmatory screen | CHT-expressing cells, choline membrane potential dye; LV-to-AA substituted CHT, HEK293 cells | CHT activity remaining % of control (active compounds read low), % at 10 µM | shares compounds with CHT inh | hit rate 70% among 2,400;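 active = choline transporter activity left, mean of duplicates at 10 µM, below buffer-only control mean minus 3 SD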;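 note: depolarization triggered by choline at its EC90 following an EC20 pre-addition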
HEK293 MPD ctr: CHT inhibitor counter-screen hit in parental HEK293 cells; shares compounds with CHT inh; membrane potential dye, choline response; active = decrease or increase beyond buffer ±3SD; membrane potential ratio readout (active if shifted either direction beyond buffer ±3SD; no single direction) at 10 µM; hit rate 4% among 2,400; AID 493222;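 note: parental cells lack the transporter so any hit is non-specific; ratio is peak minus trough fluorescence over baseline after EC90 choline challenge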
Numbers stand for hits. This is a sample that favours compounds with a hit; in the whole collection about 2.6% have one here.

For CC(=O)NC(CC(=O)NCCN1C(=O)S/C(=C\c2ccccc2)C1=O)c1ccccc1 (stereo unspecified) the results were KCC2 mod inactive, CHT PAM inactive, CHT inh -5.7, Rad51 HR inh inactive, CHT inh conf 57% and HEK293 MPD ctr inactive.
Screening Cc1nn(-c2ccccc2)c(C)c1C(=O)OCC(=O)NC(=O)NC1CCCC1 returned KCC2 mod inactive, CHT PAM inactive, CHT inh -10.6, Rad51 HR inh inactive, CHT inh conf 60.3% and HEK293 MPD ctr inactive.
Screening O=C(NCCc1ccccc1)c1cc2sccc2n1Cc1ccccc1 returned KCC2 mod inactive, CHT PAM inactive, CHT inh inactive and Rad51 HR inh inactive.
`C/C=C(\C)C(=O)NCCN1C2=NC[C@@H](Cc3ccccc3)N2C[C@H]1Cc1ccc(O)cc1` gave KCC2 mod inactive, CHT PAM inactive, CHT inh inactive and Rad51 HR inh inactive.
O=S(=O)(/N=C(/Nc1ccccn1)c1ccccc1)c1ccc(F)cc1 was read as CHT PAM inactive and CHT inh inactive.
For COc1cccc(/C=C2/NC(=O)NC2=O)c1OCC(=O)Nc1ccccc1 the results were KCC2 mod inactive, CHT PAM inactive, CHT inh inactive and Rad51 HR inh inactive.
Screening Nc1nc(Cl)cc(Sc2ccc3ccccc3c2)n1 returned CHT PAM inactive, CHT inh inactive and Rad51 HR inh inactive.
`CCC(=O)Nc1cc2c3c(c1)CCN3C(=O)CC2` gave CHT PAM inactive and CHT inh inactive.
`COc1ccccc1C(=O)NC(=S)NNC(=O)c1sc2ccccc2c1Cl` gave KCC2 mod 33.6, CHT PAM inactive, CHT inh -7.03, Rad51 HR inh inactive, CHT inh conf 57.8% and HEK293 MPD ctr inactive.
Cc1c(Cl)cccc1-n1c(SCC(=O)N(C)Cc2ccccc2)nnc1-c1ccncc1 was read as KCC2 mod inactive, CHT PAM inactive, CHT inh inactive and Rad51 HR inh inactive.
`Cc1c(NS(=O)(=O)c2ccc3[nH]c(=O)[nH]c3c2)c(=O)n(-c2ccccc2)n1C` gave KCC2 mod inactive, CHT PAM inactive, CHT inh inactive and Rad51 HR inh inactive.
For Cc1ccc(N2CCN(C(=S)Nc3ccccc3C)CC2)cc1 the results were CHT PAM inactive and CHT inh inactive.
COc1ccc2c(c1)c(C(=O)CNc1nc(C)cs1)c(C)n2C was read as CHT PAM inactive, CHT inh -4.98, Rad51 HR inh inactive, CHT inh conf 38.2% and HEK293 MPD ctr 2.71.
Screening COc1ccccc1/C=N\NC(=O)c1ccc(COc2ccc(C)c(C)c2)o1 returned CHT PAM inactive and CHT inh inactive.
NC(N)=Nc1nc(C2COc3ccccc3O2)cs1 (stereo unspecified) was read as KCC2 mod inactive, CHT PAM inactive, CHT inh -8.76, Rad51 HR inh inactive, CHT inh conf 46.4% and HEK293 MPD ctr inactive.
`C=Cn1cc[n+](CC(=O)c2ccc(-c3ccccc3)cc2)c1` gave CHT PAM inactive, CHT inh -6.7, CHT inh conf 60% and HEK293 MPD ctr inactive.
Screening CCOc1ccc(CCNC(=O)C2CCCN(S(=O)(=O)N3CCOCC3)C2)cc1OCC (stereo unspecified) returned CHT PAM inactive and CHT inh inactive.
Screening COCCCC1CCN(C(=O)c2cc(COc3cc(C)ccc3C)on2)CC1 returned CHT PAM inactive and CHT inh inactive.
CC(C(=O)Nc1ccc(O)cc1C(=O)O)N1C(=O)/C(=C\c2cccs2)SC1=S (stereo unspecified) was read as CHT PAM inactive and CHT inh inactive.
For Cc1ccc(C(=O)c2cc([N+](=O)[O-])ccc2N2CC(C)OC(C)C2)cc1 (stereo unspecified) the results were KCC2 mod inactive, CHT PAM inactive, CHT inh inactive and Rad51 HR inh inactive.
For CCC(=O)Nc1sc(Cc2ccc3c(c2)OCO3)c(C)c1C(N)=O the results were KCC2 mod inactive, CHT PAM inactive and CHT inh inactive.
For COc1ccc(N2C(=O)CC(N(Cc3ccco3)C(=O)CCC(=O)O)C2=O)cc1 (stereo unspecified) the results were KCC2 mod inactive, CHT PAM inactive, CHT inh -6.4, Rad51 HR inh inactive, CHT inh conf inactive and HEK293 MPD ctr inactive.
CCOC(=O)c1cccc(NC(=O)CCS(=O)(=O)c2cccc3nsnc23)c1 was read as KCC2 mod inactive, CHT PAM inactive, CHT inh -8.3, CHT inh conf 36% and HEK293 MPD ctr inactive.
For CCOCCCN(C)C1CCN(C(=O)c2oc3ccccc3c2NC(=O)c2cccc([N+](=O)[O-])c2)CC1 the results were CHT PAM inactive, CHT inh -6.3, CHT inh conf 38% and HEK293 MPD ctr 4.3.
`CCOC(=O)C1CCN(C(=O)CN(c2ccc(Cl)c(C(F)(F)F)c2)S(C)(=O)=O)CC1` gave KCC2 mod inactive, CHT PAM inactive, CHT inh -6.4, Rad51 HR inh inactive, CHT inh conf inactive and HEK293 MPD ctr inactive.
`CN1CCN(/C=N/c2c(C#N)cnn2C)CC1` gave KCC2 mod inactive, CHT PAM inactive, CHT inh inactive and Rad51 HR inh inactive.
`CC(C)Cn1c(=O)c2c(nc3n2CCCN3CCc2ccccc2)n(C)c1=O` gave KCC2 mod inactive, CHT PAM inactive, CHT inh -5.44, Rad51 HR inh inactive, CHT inh conf 62.0% and HEK293 MPD ctr inactive.
`Cc1cccc(NC(=O)/C(C#N)=C\c2ccc(C(=O)O)cc2)c1` gave CHT PAM inactive, CHT inh -6.62, Rad51 HR inh inactive, CHT inh conf inactive and HEK293 MPD ctr inactive.
Screening CCCCn1nc2cc(C(=O)NC3CCc4ccccc43)ccc2c1OCC (stereo unspecified) returned KCC2 mod inactive, CHT PAM inactive, CHT inh -5.47, Rad51 HR inh inactive, CHT inh conf 33.8% and HEK293 MPD ctr inactive.
For CCc1nnc(NC(=O)c2nc(S(=O)(=O)Cc3cccc(C)c3)ncc2Cl)s1 the results were CHT PAM inactive, CHT inh -6.1, CHT inh conf 30.3% and HEK293 MPD ctr inactive.
Screening CCN(CC)C(=O)CSc1nc2ccc(NC(=O)CSc3nccn3C)cc2s1 returned KCC2 mod inactive, CHT PAM inactive, CHT inh -9.6, Rad51 HR inh inactive, CHT inh conf 25% and HEK293 MPD ctr inactive.
`CCCCn1nc2cc(C(=O)NCCc3cccs3)ccc2c1OCC` gave KCC2 mod inactive, CHT PAM inactive, CHT inh -9.22, Rad51 HR inh inactive, CHT inh conf 23.5% and HEK293 MPD ctr inactive.
